Experimental data as given in ChEMBL document CHEMBL1155347, “Synthesis and antimicrobial activities of novel quinoline derivatives carrying 1,2,4-triazole moiety” (2009).
≈ marks a conversion by molar mass, not a printed value.

Key:
Format in all cases: functional
[1] = system: Trichophyton mentagrophytes; assay: Antifungal activity against recultured Trichophyton mentagrophytes by serial plate dilution method
[2] = system: Talaromyces marneffei; assay: Antifungal activity against recultured Penicillium marneffei by serial plate dilution method
[3] = system: Staphylococcus aureus; assay: Antibacterial activity against Staphylococcus aureus ATCC 25923 at MIC after 3 to 4 days by agar well diffusion method
[4] = system: Aspergillus flavus; assay: Antifungal activity against Aspergillus flavus NCIM 524 at MIC after 3 to 4 days by agar well diffusion method
Procedure, shortened: (§1)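 Sabouraud agar (peptone, D-glucose, agar; pH 5.7) seeded with spore suspension made by transferring a loopful of fungus to 3 mL normal saline. Excess decanted, plates dried 1 h at 37 °C. Compounds in DMSO at MIC added to punched wells; DMSO control. Triplicate plates kept 3–4 days at 37 °C.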

[5] = system: Aspergillus fumigatus; assay: Antifungal activity against Aspergillus fumigatus NCIM 902 by serial plate dilution method
[6] = system: Klebsiella pneumoniae; assay: Antibacterial activity against recultured Klebsiella pneumoniae after 16 to 18 hrs by serial plate dilution method
Procedure, shortened: (§2)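 Drug serially diluted in Mueller–Hinton broth in tubes, adjusted to pH 5.0 with phosphate buffer. Inoculated with standardized bacterial suspension and incubated 16–18 h at 37 °C. MIC taken as lowest concentration with no visible growth.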

[7] = system: Staphylococcus aureus; assay: Antibacterial activity against Staphylococcus aureus ATCC 25923 after 16 to 18 hrs by serial plate dilution method; procedure, shortened: as §2
[8] = system: Aspergillus flavus; assay: Antifungal activity against Aspergillus flavus NCIM 524 by serial plate dilution method
[9] = system: Escherichia coli; assay: Antibacterial activity against Escherichia coli ATCC 25922 at MIC after 3 to 4 days by agar well diffusion method
[10] = system: Aspergillus fumigatus; assay: Antifungal activity against Aspergillus fumigatus NCIM 902 at MIC after 3 to 4 days by agar well diffusion method; procedure, shortened: as §1
[11] = system: Klebsiella pneumoniae; assay: Antibacterial activity against recultured Klebsiella pneumoniae at MIC after 3 to 4 days by agar well diffusion method
[12] = system: Talaromyces marneffei; assay: Antifungal activity against recultured Penicillium marneffei at MIC after 3 to 4 days by agar well diffusion method; procedure, shortened: as §1
[13] = system: Trichophyton mentagrophytes; assay: Antifungal activity against recultured Trichophyton mentagrophytes at MIC after 3 to 4 days by agar well diffusion method; procedure, shortened: as §1
[14] = system: Pseudomonas aeruginosa; assay: Antibacterial activity against Pseudomonas aeruginosa ATCC 27853 after 16 to 18 hrs by serial plate dilution method; procedure, shortened: as §2
[15] = system: Pseudomonas aeruginosa; assay: Antibacterial activity against Pseudomonas aeruginosa ATCC 27853 at MIC after 3 to 4 days by agar well diffusion method
[16] = system: Escherichia coli; assay: Antibacterial activity against Escherichia coli ATCC 25922 after 16 to 18 hrs by serial plate dilution method; procedure, shortened: as §2

Row | SMILES | MIC [1] | MIC [2] | MIC [5] | MIC [6] | MIC [7] | MIC [8] | MIC [14] | MIC [16] | inhibition zone (IZ) [3] | inhibition zone (IZ) [4] | inhibition zone (IZ) [9] | inhibition zone (IZ) [10] | inhibition zone (IZ) [11] | inhibition zone (IZ) [12] | inhibition zone (IZ) [13] | inhibition zone (IZ) [15]
1 | COCCn1c(S)nnc1-c1cnc2c(C(F)(F)F)cccc2c1N1CCN(C2CCCCC2)CC1 | 6.25 µg/mL (≈ 12 µM) | 50 µg/mL (≈ 96 µM) | 50 µg/mL (≈ 96 µM) | 50 µg/mL (≈ 96 µM) | 50 µg/mL (≈ 96 µM) | 50 µg/mL (≈ 96 µM) | 50 µg/mL (≈ 96 µM) | 6.25 µg/mL (≈ 12 µM) | <10 mm | <10 mm | 20 mm | <10 mm | <10 mm | <10 mm | 20 mm | <10 mm
2 | Oc1c(-c2nnc(S)n2-c2ccccc2)cnc2c(C(F)(F)F)cccc12 | 6.25 µg/mL (≈ 16.1 µM) | 6.25 µg/mL (≈ 16.1 µM) | 6.25 µg/mL (≈ 16.1 µM) | 6.25 µg/mL (≈ 16.1 µM) | 6.25 µg/mL (≈ 16.1 µM) | 6.25 µg/mL (≈ 16.1 µM) | 6.25 µg/mL (≈ 16.1 µM) | 6.25 µg/mL (≈ 16.1 µM) | 16 mm | 16 mm | 20 mm | 16 mm | 16 mm | 16 mm | 20 mm | 16 mm
3 | FC(F)(F)c1cccc2c(NC3CC3)c(-c3nnc(S)n3Cc3ccccc3)cnc12 | 6.25 µg/mL (≈ 14.2 µM) | 6.25 µg/mL (≈ 14.2 µM) | 6.25 µg/mL (≈ 14.2 µM) | 6.25 µg/mL (≈ 14.2 µM) | 6.25 µg/mL (≈ 14.2 µM) | 6.25 µg/mL (≈ 14.2 µM) | 6.25 µg/mL (≈ 14.2 µM) | 6.25 µg/mL (≈ 14.2 µM) | 16 mm | 16 mm | 20 mm | 16 mm | 16 mm | 16 mm | 20 mm | 16 mm

Second part, led by results:

Row | MIC [1] | MIC [2] | MIC [5] | MIC [6] | MIC [7] | MIC [8] | MIC [14] | MIC [16] | SMILES | inhibition zone (IZ) [3] | inhibition zone (IZ) [4] | inhibition zone (IZ) [9] | inhibition zone (IZ) [10] | inhibition zone (IZ) [11] | inhibition zone (IZ) [12] | inhibition zone (IZ) [13] | inhibition zone (IZ) [15]
4 | 6.25 µg/mL (≈ 13.4 µM) | 50 µg/mL (≈ 107 µM) | 50 µg/mL (≈ 107 µM) | 50 µg/mL (≈ 107 µM) | 50 µg/mL (≈ 107 µM) | 50 µg/mL (≈ 107 µM) | 50 µg/mL (≈ 107 µM) | 6.25 µg/mL (≈ 13.4 µM) | CCN1CCN(c2c(-c3nnc(S)n3CCOC)cnc3c(C(F)(F)F)cccc23)CC1 | <10 mm | <10 mm | 20 mm | <10 mm | <10 mm | <10 mm | 20 mm | <10 mm
5 | 6.25 µg/mL (≈ 11.6 µM) | 6.25 µg/mL (≈ 11.6 µM) | 6.25 µg/mL (≈ 11.6 µM) | 6.25 µg/mL (≈ 11.6 µM) | 6.25 µg/mL (≈ 11.6 µM) | 6.25 µg/mL (≈ 11.6 µM) | 6.25 µg/mL (≈ 11.6 µM) | 6.25 µg/mL (≈ 11.6 µM) | FC(F)(F)c1cccc2c(N3CCC(N4CCOCC4)CC3)c(-c3nnc(S)n3-c3ccccc3)cnc12 | 16 mm | 16 mm | 20 mm | 16 mm | 16 mm | 16 mm | 20 mm | 16 mm
6 | 6.25 µg/mL (≈ 16.9 µM) | 6.25 µg/mL (≈ 16.9 µM) | 6.25 µg/mL (≈ 16.9 µM) | 6.25 µg/mL (≈ 16.9 µM) | 6.25 µg/mL (≈ 16.9 µM) | 6.25 µg/mL (≈ 16.9 µM) | 6.25 µg/mL (≈ 16.9 µM) | 6.25 µg/mL (≈ 16.9 µM) | COCCn1c(S)nnc1-c1cnc2c(C(F)(F)F)cccc2c1O | 16 mm | 16 mm | 20 mm | 16 mm | 16 mm | 16 mm | 20 mm | 16 mm
7 | 12.5 µg/mL (≈ 23.7 µM) | 12.5 µg/mL (≈ 23.7 µM) | 12.5 µg/mL (≈ 23.7 µM) | 12.5 µg/mL (≈ 23.7 µM) | 12.5 µg/mL (≈ 23.7 µM) | 12.5 µg/mL (≈ 23.7 µM) | 12.5 µg/mL (≈ 23.7 µM) | 12.5 µg/mL (≈ 23.7 µM) | OCCCC1CCN(c2c(-c3nnc(S)n3Cc3ccccc3)cnc3c(C(F)(F)F)cccc23)CC1 | 10 mm | 10 mm | 16 mm | 10 mm | 12 mm | 10 mm | 16 mm | 10 mm
